# Experimental data collected from several papers.
# Protocols differ between the studies behind these lines.
# Target: Serine/threonine-protein kinase STK11 (STK11, Homo sapiens, UniProt Q15831)
# One construct used (Q15831 1-433): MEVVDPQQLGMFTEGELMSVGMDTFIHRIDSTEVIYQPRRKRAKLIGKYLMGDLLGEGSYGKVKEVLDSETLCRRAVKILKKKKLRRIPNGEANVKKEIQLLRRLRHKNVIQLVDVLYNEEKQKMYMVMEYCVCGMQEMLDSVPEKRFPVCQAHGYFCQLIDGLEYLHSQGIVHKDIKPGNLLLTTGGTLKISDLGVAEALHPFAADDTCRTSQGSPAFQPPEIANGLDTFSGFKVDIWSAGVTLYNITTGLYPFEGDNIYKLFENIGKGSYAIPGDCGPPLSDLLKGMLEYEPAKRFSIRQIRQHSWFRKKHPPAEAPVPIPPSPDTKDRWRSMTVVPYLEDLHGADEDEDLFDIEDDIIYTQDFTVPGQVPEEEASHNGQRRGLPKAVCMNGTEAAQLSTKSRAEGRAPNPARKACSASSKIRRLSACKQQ
test,conditions,remaining binding,Structure (SMILES)
"binding, competition with immobilised ligand",1 µM,100%,COc1cnc(Nc2cccc(S(N)(=O)=O)c2)nc1N1CCN(c2ccccc2)C(=O)C1
binding,1 µM,100%,CN(C)c1nccc(-c2cnn3ncccc23)n1
"binding, competition with immobilised ligand",1 µM,100%,C=CC(=O)N1CCC(C(=O)NCC(=O)N2CCN(c3nc(-c4cnc(N)nc4C(F)F)nc(N4CCOCC4)n3)CC2)CC1
"binding, competition with immobilised ligand",1 µM,4.3%,O=C(c1ccc(Nc2nccc(-c3cc4ccccc4s3)n2)cc1)N1CCC(N2CCCC2)CC1
"cell-free assay, competition with immobilised ligand",1 µM,100%,CCc1ccccc1C(=O)Nc1n[nH]c2c(C)c(F)c(C3C(C#N)=C(C)N(C)C(C)=C3C#N)cc12
binding,1 µM,100%,CN(CCCC(F)(F)F)c1nccc(-c2cnn3ncccc23)n1
"cell-free assay, competition with immobilised ligand",1 µM,94%,O=C(O)[C@@H]1[C@@H](Cn2nnc3ccccc3c2=O)CC[C@H]1C(=O)c1ccc(OCCC2CCOCC2)cc1
binding,1 µM,65%,N[C@H]1CCN(c2nccc(-c3cnn4ncccc34)n2)C1
"cell-free assay, competition with immobilised ligand",0.1 µM,100%,Nc1c(C(=O)NCc2ccc(C(=O)NCCCC3CCCCC3)cc2)cnn1-c1ccccc1
"binding, competition with immobilised ligand",1 µM,0%,O=C(NCCCN1CCOCC1)c1ccc(Nc2ncc(Cl)c(-c3ccc(Cl)s3)n2)cc1
"binding, competition with immobilised ligand",1 µM,100%,Nc1ncc2c(n1)-c1c([nH]c3ccc(C#CC4CC4)cc13)CCCC2
"cell-free assay, competition with immobilised ligand",1 µM,100%,Cc1cc(NC(=O)c2cccc(S(F)(F)(F)(F)F)c2)cc(-n2ccn3nc(-c4cccnc4)cc23)c1
binding,1 µM,80%,C[C@H]1CCN(c2nccc(-c3cnn4ncccc34)n2)C1
"cell-free assay, competition with immobilised ligand",1 µM,59%,CO[C@H]1CC[C@H](CNc2ccc(S(=O)(=O)NC(=O)c3ccc(N4CCN(CC5=C(c6ccc(Cl)cc6)CC(C)(C)CC5)CC4)cc3Oc3cnc4[nH]ccc4c3)cc2[N+](=O)[O-])CC1
"binding, competition with immobilised ligand",10 µM,100%,c1cncc(-c2cccc(Nc3nccc(NC4CCCCC4)n3)c2)c1
"cell-free assay, competition with immobilised ligand",5 µM,99%,COc1ncc2cc3ccccc3nc2c1C#N
